Data from ChEMBL document CHEMBL4368938, “Design, synthesis and biological evaluation of inhibitors of cathepsin K on dedifferentiated chondrocytes” (Bioorg Med Chem, 2019).
Active and inactive are the calls of the source. No cut-off for these calls is given here.

What was measured:
[1] = target: T1, Cathepsin K (Mus musculus) (UniProt P55097); assay: Inhibition of cathepsin K in mouse Primary chondrocytes derived after 2 passages at 1 uM after 24 hrs by Coomassie blue staining-based zymography assay; format: cell-based
T1 sequence (whole entry): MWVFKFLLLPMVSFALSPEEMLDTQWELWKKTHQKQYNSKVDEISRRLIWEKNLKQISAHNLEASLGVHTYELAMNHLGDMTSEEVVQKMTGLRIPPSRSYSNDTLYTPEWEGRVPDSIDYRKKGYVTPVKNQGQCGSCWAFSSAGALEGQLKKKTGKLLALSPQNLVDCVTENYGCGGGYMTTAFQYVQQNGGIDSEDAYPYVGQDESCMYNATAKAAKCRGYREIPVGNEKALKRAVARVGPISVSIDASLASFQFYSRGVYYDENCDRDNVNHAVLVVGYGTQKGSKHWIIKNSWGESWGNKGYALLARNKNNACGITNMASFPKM
Method in brief: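 Chondrocyte lysates in pH 7.5 extraction buffer. Equal protein resolved on 12% SDS gels containing 2 mg/mL gelatin. Renatured in Tris/glycerol, then developed in pH 6.0 100 mM sodium phosphate with 1 mM EDTA and 2 mM DTT. After 30 min, buffer exchanged for fresh buffer with 0.1% DMSO ± inhibitor for 24 h at 37 °C. Coomassie stain and destain; lysis zones indicate activity.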

[2] = target: 72 kDa type IV collagenase (Mus musculus) (UniProt P33434); assay: Inhibition of MMP2 in mouse Primary chondrocytes derived after 2 passages at 1 uM after 24 hrs by Coomassie blue staining-based zymography assay; format: cell-based
Method in brief: (§1)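 Gelatin zymography of extracellular medium from primary mouse chondrocytes. Medium collected in pH 7.5 Tris/EGTA/Triton extraction buffer, and equal protein run on 8% SDS gels with 1.2 mg/mL gelatin. Renatured in Tris/20% glycerol (2 × 45 min), then pH 7.4 Tris/NaCl/5 mM CaCl2 buffer. After 30 min, fresh buffer with 0.1% DMSO ± inhibitor for 24 h at 37 °C. Coomassie stained; clear bands scored. Triplicate.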

[3] = target: T1, Cathepsin K (Mus musculus); assay: Inhibition of cathepsin K in mouse Primary chondrocytes derived after 2 passages at 0.1 to 1 uM using Z-GPR-4MbetaNA as substrate by fluorescence assay relative to control; format: cell-based
Method in brief: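 Lysates of passaged primary chondrocytes in zymography extraction buffer. Incubated with Z-GPR-4MβNA (1 mg/mL), and released 4MβNA captured with 10 μM 5-nitrosalicylaldehyde. Fluorescence read at ex 488/em 525 nm, at least three reads per condition. Activity taken as (control − sample fluorescence) normalized to Bradford protein. Three independent experiments in triplicate.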

[4] = target: Matrix metalloproteinase-9 (Mus musculus) (UniProt P41245); assay: Inhibition of MMP9 in mouse Primary chondrocytes derived after 2 passages at 1 uM after 24 hrs by Coomassie blue staining-based zymography assay; format: cell-based; method in brief: as §1
Mus musculus [5] = species on record: Mus musculus; assay: Inhibition of aggrecanase in mouse Primary chondrocytes derived after 1 passages assessed as effect on measuring sGAG content at 1 uM by Alcian blue staining-based assay; format: cell-based
Method in brief: (§2)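 Passaged primary chondrocytes cultured ± inhibitor. Washed in PBS, fixed in 4% formaldehyde for 30 min at RT, then stained 30 min with 1% Alcian blue in 0.1 N HCl. Dye extracted with 33% isopropanol in 4.0 mol/L GnCl and A595 measured. Three independent experiments in triplicate.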

Mus musculus [6] = species on record: Mus musculus; assay: Inhibition of aggrecanase in mouse Primary chondrocytes derived after 0 passages assessed as effect on measuring sGAG content at 1 uM by Alcian blue staining-based assay; format: cell-based
Procathepsin L = Procathepsin L (Homo sapiens, UniProt P07711); assay: Inhibition of human liver cathepsin L
Mus musculus [7] = species on record: Mus musculus; assay: Inhibition of aggrecanase in mouse Primary chondrocytes derived after 2 passages assessed as effect on measuring sGAG content at 1 uM by Alcian blue staining-based assay; format: cell-based; method in brief: as §2
Cathepsin K = target: T2, Cathepsin K (Homo sapiens, UniProt P43235); assay: Inhibition of recombinant His-tagged human cathepsin K expressed in Escherichia coli
T2 sequence (P43235 whole entry): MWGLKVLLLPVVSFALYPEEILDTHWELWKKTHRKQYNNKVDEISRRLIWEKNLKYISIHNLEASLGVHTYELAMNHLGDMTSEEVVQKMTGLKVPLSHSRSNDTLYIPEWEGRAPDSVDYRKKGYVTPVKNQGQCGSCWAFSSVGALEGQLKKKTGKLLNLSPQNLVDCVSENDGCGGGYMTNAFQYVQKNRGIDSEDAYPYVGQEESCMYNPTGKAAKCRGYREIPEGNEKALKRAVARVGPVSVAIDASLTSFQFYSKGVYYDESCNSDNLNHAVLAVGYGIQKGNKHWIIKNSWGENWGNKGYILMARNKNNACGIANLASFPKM

[8] = Cytotoxicity against mouse Primary chondrocytes assessed as reduction in cell viability at 0.001 to 5 uM after 3 days by MTT assay; details: 72 h
Method in brief: (§3)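 Cells plated at 60000/well (primary chondrocytes from epiphyseal cartilage of 5-6 day-old SWISS mice) or 100 000/well (MG-63, MOVAS cell lines). Grown in DMEM with 10% FBS plus penicillin/streptomycin, with or without inhibitor, for 3 days up to confluence. MTT 0.125 mg/mL final for 4 h, then DMSO solubilization and A570 read. Normalized to 0.1% DMSO control as 100%. Three sample pools, each in triplicate (n = 9).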

Cathepsin S = Cathepsin S (Homo sapiens, UniProt P25774); assay: Inhibition of recombinant human cathepsin S expressed in Escherichia coli
[9] = Cytotoxicity against mouse MOVAS1 cells assessed as reduction in cell viability at 0.001 to 5 uM after 3 days by MTT assay; format: cell-based; details: 72 h; method in brief: as §3
MG-63 = assay: Cytotoxicity against human MG63 cells assessed as reduction in cell viability at 0.001 to 5 uM after 3 days by MTT assay; format: cell-based; details: mg-63, 72 h; method in brief: as §3

Chain of Procathepsin L (P07711 whole entry): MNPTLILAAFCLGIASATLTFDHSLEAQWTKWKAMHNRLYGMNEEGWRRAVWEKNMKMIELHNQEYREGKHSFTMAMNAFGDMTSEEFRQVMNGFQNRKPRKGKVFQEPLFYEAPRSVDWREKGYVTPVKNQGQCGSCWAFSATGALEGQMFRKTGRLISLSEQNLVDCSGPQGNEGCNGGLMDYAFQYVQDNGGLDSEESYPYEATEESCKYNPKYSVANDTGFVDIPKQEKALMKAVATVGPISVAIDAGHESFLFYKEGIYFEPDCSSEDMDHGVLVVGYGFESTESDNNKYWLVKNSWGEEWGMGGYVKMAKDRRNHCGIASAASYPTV
Chain of 72 kDa type IV collagenase (Mus musculus) (P33434 whole entry): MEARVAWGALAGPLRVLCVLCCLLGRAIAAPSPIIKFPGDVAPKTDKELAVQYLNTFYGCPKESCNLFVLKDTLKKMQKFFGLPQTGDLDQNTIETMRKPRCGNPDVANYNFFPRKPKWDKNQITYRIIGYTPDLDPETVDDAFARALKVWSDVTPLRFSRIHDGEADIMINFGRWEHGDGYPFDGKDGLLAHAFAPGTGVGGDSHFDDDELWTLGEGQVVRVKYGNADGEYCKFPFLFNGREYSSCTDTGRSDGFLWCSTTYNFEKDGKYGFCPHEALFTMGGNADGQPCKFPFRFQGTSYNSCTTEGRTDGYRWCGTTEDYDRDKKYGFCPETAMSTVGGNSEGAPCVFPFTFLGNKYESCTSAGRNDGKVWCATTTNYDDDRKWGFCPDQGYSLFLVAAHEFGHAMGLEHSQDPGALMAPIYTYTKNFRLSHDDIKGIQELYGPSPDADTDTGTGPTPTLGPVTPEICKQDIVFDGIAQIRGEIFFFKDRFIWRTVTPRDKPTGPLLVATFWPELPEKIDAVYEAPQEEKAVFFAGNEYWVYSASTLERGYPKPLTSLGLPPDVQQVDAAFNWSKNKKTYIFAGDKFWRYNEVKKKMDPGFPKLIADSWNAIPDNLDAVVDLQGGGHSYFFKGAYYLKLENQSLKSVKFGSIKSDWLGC
Chain of Cathepsin S (P25774 whole entry): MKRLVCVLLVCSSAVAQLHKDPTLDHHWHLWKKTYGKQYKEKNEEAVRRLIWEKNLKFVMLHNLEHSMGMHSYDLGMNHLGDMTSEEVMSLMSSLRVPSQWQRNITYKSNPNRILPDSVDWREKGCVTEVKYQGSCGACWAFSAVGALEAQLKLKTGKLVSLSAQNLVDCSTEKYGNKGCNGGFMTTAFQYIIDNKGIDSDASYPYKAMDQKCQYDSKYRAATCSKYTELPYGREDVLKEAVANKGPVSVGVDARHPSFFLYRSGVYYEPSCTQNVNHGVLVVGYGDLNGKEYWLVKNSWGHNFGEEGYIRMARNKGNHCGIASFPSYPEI
Chain of Matrix metalloproteinase-9 (Mus musculus) (P41245 whole entry): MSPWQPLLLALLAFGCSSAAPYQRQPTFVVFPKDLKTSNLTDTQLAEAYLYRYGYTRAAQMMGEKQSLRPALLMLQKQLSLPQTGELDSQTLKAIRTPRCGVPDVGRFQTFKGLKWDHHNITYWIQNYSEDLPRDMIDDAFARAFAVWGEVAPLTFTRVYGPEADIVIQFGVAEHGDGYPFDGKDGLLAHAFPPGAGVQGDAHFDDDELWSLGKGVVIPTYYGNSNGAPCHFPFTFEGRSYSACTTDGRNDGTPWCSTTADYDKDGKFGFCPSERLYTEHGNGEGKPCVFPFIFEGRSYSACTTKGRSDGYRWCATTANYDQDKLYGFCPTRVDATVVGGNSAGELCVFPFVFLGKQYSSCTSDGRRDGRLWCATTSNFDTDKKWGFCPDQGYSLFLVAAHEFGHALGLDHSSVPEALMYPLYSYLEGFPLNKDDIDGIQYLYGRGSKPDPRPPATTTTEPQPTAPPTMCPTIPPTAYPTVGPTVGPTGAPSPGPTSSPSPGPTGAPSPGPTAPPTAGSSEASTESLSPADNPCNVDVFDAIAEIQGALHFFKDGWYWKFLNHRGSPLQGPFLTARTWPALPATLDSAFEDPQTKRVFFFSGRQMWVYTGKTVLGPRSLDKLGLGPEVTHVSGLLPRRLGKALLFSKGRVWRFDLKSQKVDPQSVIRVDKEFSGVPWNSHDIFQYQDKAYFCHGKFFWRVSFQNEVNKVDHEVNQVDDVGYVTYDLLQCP

| Compound | inhibition [1] | inhibition [2] | inhibition [3] | inhibition [4] | inhibition (Mus musculus [5]) | inhibition (Mus musculus [6]) | IC50 (Procathepsin L) | Ki (Procathepsin L) | inhibition (Mus musculus [7]) | IC50 (Cathepsin K) | Ki (Cathepsin K) | Activity [8] | IC50 (Cathepsin S) | Ki (Cathepsin S) | Activity [9] | Activity (MG-63) |
| --- | --- | --- | --- | --- | --- | --- | --- | --- | --- | --- | --- | --- | --- | --- | --- | --- |
| CC(C)(F)C[C@H](N[C@@H](c1ccc(-c2ccc(S(C)(=O)=O)cc2)cc1)C(F)(F)F)C(=O)NC1(C#N)CC1 | Active | inactive | 19 to 30% | inactive | – | – | – | – | – | – | – | – | – | – | – | – |
| CC(C)CC(C(=O)N(C)N(C)C#N)c1cccc(-c2ccc(S(C)(=O)=O)cc2)c1 (racemic) | Active | inactive | 30 to 40% | inactive | inactive | inactive | 2710 nM | 406 nM | inactive | 15 nM | 7.21 nM | Non-Toxic | 1020 nM | 735 nM | Non-Toxic | Non-Toxic |
